# Laboratory results reported in ChEMBL document CHEMBL1140080, “Adamantyl-substituted retinoid-derived molecules that interact with the orphan nuclear receptor small heterodimer partner: effects of replacing the 1-adamantyl or hydroxyl group on inhibition of cancer cell growth, induction of cancer cell apoptosis, and inhibition of SRC homology 2 …” (J Med Chem, 2008).
# Experiments:
# [1] = Induction of apoptosis in human HL60R cells at 1.0 uM after 24 hrs by acridine orange staining; format: functional
# In short: (§1)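 KG-1, HL-60R (24 h) or MDA-MB-231 (96 h) cells in 5% FBS medium attached overnight, then were treated with analogue in Me2SO or vehicle (final 0.1% Me2SO). Apoptotic cells were scored by acridine orange staining on at least three replicates. Tested concentrations were 0.1–5.0 μM, plus 25 μM for KG-1.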
# [2] = target: T1, Nuclear receptor subfamily 0 group B member 2 (Homo sapiens, UniProt Q15466); assay: Displacement of [5,5'-3H2]AHPN from human recombinant GST-SHP by liquid scintillation counting relative to 3-Cl-AHPC
# T1 sequence (Q15466 whole entry): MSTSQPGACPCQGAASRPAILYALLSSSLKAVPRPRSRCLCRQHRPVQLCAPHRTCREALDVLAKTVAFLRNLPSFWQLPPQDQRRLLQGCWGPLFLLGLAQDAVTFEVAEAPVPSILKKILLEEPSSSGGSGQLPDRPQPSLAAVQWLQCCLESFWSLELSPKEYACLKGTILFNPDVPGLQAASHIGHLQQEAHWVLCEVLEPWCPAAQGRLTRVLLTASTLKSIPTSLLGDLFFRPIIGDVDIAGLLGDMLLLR
# In short: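 Recombinant GST–human SHP was bound to glutathione–Sepharose beads and incubated 2 h with 5 nM [5,5′-3H2]AHPN with or without competitor (1.0, 5.0 or 50 μM). Beads were washed twice and counted. Displacement was expressed relative to 50 μM 3-Cl-AHPC set as 100%.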
# [3] = tested on: DU-145; assay: Antiproliferative activity against human DU145 cells after 72 hrs by MTT assay; format: functional, cell-based; conditions: DU-145, 72 h
# In short: (§2)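 Cells attached for 24 h, then exposed 72 h to analogue in Me2SO or Me2SO alone (final Me2SO 0.1%), with media and compound renewed after 48 h. Viable cells were measured by MTS tetrazolium reduction in three replicates. Top concentration tested per compound was 2.5, 5, 10, 20 or 100 μM.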
# [4] = tested on: KG-1; assay: Induction of apoptosis in human KG1 cells at 1.0 uM […] by acridine orange staining; format: functional
# [5] = tested on: KG-1; assay: Induction of apoptosis in human KG1 cells after 48 hrs by acridine orange staining; format: functional, cell-based; conditions: KG-1, 48 h
# [6] = Antiproliferative activity against human H292 cells after 72 hrs by MTT assay; format: functional, cell-based; conditions: NCI-H292, 72 h; in short: as §2
# [7] = tested on: MDA-MB-231; assay: Antiproliferative activity against human MDA-MB-231 cells after 72 hrs by MTT assay; format: functional, cell-based; conditions: MDA-MB-231, 72 h; in short: as §2
# [8] = Induction of apoptosis in human HL60R cells at 0.1 uM after 24 hrs by acridine orange staining; format: functional; in short: as §1
# [9] = tested on: MDA-MB-231; assay: Induction of apoptosis in human MDA-MB-231 cells at 2.0 uM after 96 hrs by acridine orange staining; format: functional; in short: as §1
# [10] = Antiproliferative activity against human KG1 AML cells after 48 hrs by MTT assay; format: functional, cell-based; conditions: in the assay text read “by hemocytometer cell counting” for “by MTT assay”
# In short: (§3)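 KG-1 cells in 5% FBS medium attached overnight, then treated 48 h with analogue in Me2SO or Me2SO alone (final 0.1%). Cells were harvested and counted by hemocytometer in triplicate wells. Highest concentration evaluated was 5 μM.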
# [11] = tested on: MDA-MB-231; assay: Antiproliferative activity against human MDA-MB-231 cells at 2.5 uM after 72 hrs by MTT assay; format: functional; conditions: MDA-MB-231, 72 h; in short: as §2
# [12] = Antiproliferative activity against human KG1 AML cells at 5 uM after 48 hrs by MTT assay; format: functional; conditions: in the assay text read “by hemocytometer cell counting” for “by MTT assay”; in short: as §3
# [13] = tested on: KG-1; assay: Induction of apoptosis in human KG1 cells at 5.0 uM […] by acridine orange staining; format: functional
# [14] = tested on: MDA-MB-231; assay: Induction of apoptosis in human MDA-MB-231 cells at 1.0 uM after 96 hrs by acridine orange staining; format: functional; in short: as §1
# [15] = target: T2, Tyrosine-protein phosphatase non-receptor type 11 (Homo sapiens, UniProt Q06124); assay: Inhibition of SHP2 overexpressed in human KG1 cells; format: cell-based, KG-1
# T2 sequence (Q06124 whole entry): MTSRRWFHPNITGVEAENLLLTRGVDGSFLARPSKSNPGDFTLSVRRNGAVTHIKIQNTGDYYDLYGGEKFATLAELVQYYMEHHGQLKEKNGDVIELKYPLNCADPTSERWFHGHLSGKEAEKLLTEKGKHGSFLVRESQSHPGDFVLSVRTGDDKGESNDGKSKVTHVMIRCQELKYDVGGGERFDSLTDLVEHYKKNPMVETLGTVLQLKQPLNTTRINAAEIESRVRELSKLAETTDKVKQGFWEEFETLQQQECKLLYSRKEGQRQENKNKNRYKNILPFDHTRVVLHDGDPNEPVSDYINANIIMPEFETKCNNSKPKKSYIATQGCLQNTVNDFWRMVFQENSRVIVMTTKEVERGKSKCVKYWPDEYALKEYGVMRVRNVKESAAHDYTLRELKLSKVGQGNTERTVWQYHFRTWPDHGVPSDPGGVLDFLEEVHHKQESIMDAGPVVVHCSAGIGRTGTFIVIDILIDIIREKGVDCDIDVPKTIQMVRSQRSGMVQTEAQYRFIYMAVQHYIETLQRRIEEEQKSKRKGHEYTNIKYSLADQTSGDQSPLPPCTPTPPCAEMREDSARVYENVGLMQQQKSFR
# In short: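 Shp-2 PTP activity was measured as hydrolysis of the fluorogenic substrate 6,8-difluoro-4-methylumbelliferyl phosphate in the presence of analogue in Me2SO or Me2SO alone (final concentration 5%).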
# [16] = tested on: DU-145; assay: Antiproliferative activity against human DU145 cells at 2.5 uM after 72 hrs by MTT assay; format: functional; conditions: DU-145, 72 h; in short: as §2
# [17] = Antiproliferative activity against human H292 cells at 2.5 uM after 72 hrs by MTT assay; format: functional; conditions: NCI-H292, 72 h; in short: as §2
# [18] = tested on: DU-145; assay: Antiproliferative activity against human DU145 cells at 20 uM after 72 hrs by MTT assay; format: functional; conditions: DU-145, 72 h; in short: as §2
# [19] = tested on: MDA-MB-231; assay: Antiproliferative activity against human MDA-MB-231 cells at 20 uM after 72 hrs by MTT assay; format: functional; conditions: MDA-MB-231, 72 h; in short: as §2
# [20] = Antiproliferative activity against human H292 cells at 20 uM after 72 hrs by MTT assay; format: functional; conditions: NCI-H292, 72 h; in short: as §2
IC50 [2] [nM],IC50 [3] [nM],IC50 [5] [nM],IC50 [7] [nM],IC50 [15] [nM],Compound,Activity [1] [%],Activity [4] [%],IC50 [6] [nM],Activity [8] [%],Activity [9] [%],IC50 [10] [nM],inhibition at 2.5 µM [11] [%],Activity [12] [%],Activity [13] [%],Activity [14] [%],inhibition at 2.5 µM [16] [%],inhibition at 2.5 µM [17] [%],inhibition at 20 µM [18] [%],inhibition at 20 µM [19] [%],inhibition at 20 µM [20] [%]
2500,480,4200,950,2100,O=C(O)/C=C/c1ccc(-c2ccc(O)c(C34CC5CC(CC(C5)C3)C4)c2)c(Cl)c1,94,30,400,51,43,1400,63,67,55,31,85,92,–,–,–
–,> 20000,–,> 20000,10200,CC1(c2cc(-c3ccc(/C=C/C(=O)O)cc3Cl)ccc2O)SCCCS1,–,5,> 20000,–,–,> 5000,–,0,5,–,–,–,8,13,6
